Measured values as given in PubChem BioAssay AID651999 (Sanford-Burnham Center for Chemical Genomics, 2013).
The campaign covered roughly 360,000 compounds. About 1,400 (0.39%) were called active. Shown is part of a subset that was picked to be rich in actives. Unmarked numbers belong to inactive results.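 Rule for the calls: active = pattern-corrected inhibition above about 35%, with an unprinted fluorescence ratio check between 0.5 and 1.5 (limit read from the data, passing the limit was not always enough); inactive = the rest.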

target: COP9 signalosome complex subunit 5 (Homo sapiens) (UniProt Q92905); test: inhibitors of CSN-mediated cullin deneddylation, primary screen, biochemical, fluorescence polarization, uHTS (AID 651999); settings: Purified CSN, SCF-Nedd8-OG deneddylation, at 12.5 µM, hits give high values;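 note: 0% = enzyme with substrate and 100% = substrate without enzyme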
Summary of the method: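 Assay system: purified human Csn5 enzyme expressed in HEK293T cells; Input: 0.24 nM Csn5 enzyme, final concentration; Reagent: 10 nM SCFSkp2-Nedd8OG; Compound dosing: 12.5 µM single point; Times: reaction 90 min, room temperature; Technique: fluorescence polarization readout.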

Chain of COP9 signalosome complex subunit 5 (Homo sapiens) (Q92905 whole entry, looked up, one chain of several): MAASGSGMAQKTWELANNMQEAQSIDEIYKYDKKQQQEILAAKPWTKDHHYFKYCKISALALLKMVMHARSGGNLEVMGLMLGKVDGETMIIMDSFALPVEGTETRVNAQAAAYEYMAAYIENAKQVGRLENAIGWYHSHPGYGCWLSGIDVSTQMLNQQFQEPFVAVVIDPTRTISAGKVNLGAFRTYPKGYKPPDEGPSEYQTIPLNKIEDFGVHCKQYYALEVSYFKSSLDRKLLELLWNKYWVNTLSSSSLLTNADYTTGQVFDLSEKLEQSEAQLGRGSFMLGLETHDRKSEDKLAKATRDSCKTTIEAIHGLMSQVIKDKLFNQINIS

| Structure (SMILES) | inhibition |
| --- | --- |
| COC(=O)c1cc(NC(=O)CC2C(=O)NCCN2C(=O)c2ccc(F)cc2)cc(C(=O)OC)c1 (stereo not drawn) | 0.24% |
| Cc1c(C(=O)NCCN2C(=O)S/C(=C\c3cccs3)C2=O)cccc1[N+](=O)[O-] | -3.22% |
| O=C(NCc1ccncc1)C(=O)NCc1ccco1 | -6.34% |
| O=C(Nc1cccnc1)c1cc2cc(Br)ccc2oc1=O | 5.43% |
| COc1ccc(-n2c(SCC(=O)Nc3sc4c(c3C#N)CCCC4)nnc2-c2ccc(O)cc2)cc1 | 50.2% (active) |
| O=C(CC[C@H]1O[C@@H](n2ccc(=O)[nH]c2=O)[C@H](O)[C@@H]1O)N[C@H](Cc1ccccc1)C(=O)NCc1ccco1 | -1.91% |
| CCC(C)[C@@H](C(=O)N1CCNCC1)n1cc(CCCCN)nn1 (stereo partly drawn) | -2.15% |
| CCOc1c(Br)cc(/C=C2\C(=O)N(CCC#N)N=C2C)cc1OC | 2.79% |
| O=C(NCc1cccs1)c1ccc(Br)o1 | -0.05% |
| Cc1cccc(N2C(=O)SC(SC(=Nc3ccccc3)Nc3ccccc3)C2=O)c1 (stereo not drawn) | -2.12% |
| CCOC(=O)CN(C)S(=O)(=O)c1ccc(-c2cc(C(=O)OC)sc2C(F)(F)F)cc1 | 1.34% |
| Cn1ccc(=Nc2ccc(NC(=O)c3ccc(N=c4ccn(C)c5ccc([N+](=O)[O-])cc45)cc3)cc2)cc1 | 114% (active) |
| COc1ccc(C2=Nc3ccccc3NC(=O)C2N(C(=O)c2cc3ccccc3[nH]2)c2ccccc2)cc1 (stereo not drawn) | 1.01% |
| O=C(Nc1ccc(N2CCN(C(=O)c3cccs3)CC2)cc1)c1cccnc1Cl | -0.71% |
| CC1(C)C=Cc2c(ccc3c2OC[C@@H](c2ccc(O)cc2O)C3)O1 | 1.92% |
| Cc1cc(N(C)C)cc(C)[n+]1[O-] | -2.98% |
| O=C(COc1ccc([N+](=O)[O-])cc1)Nc1ccc(N2CCCC2)cc1 | 45.2% (active) |
| CC(=O)N1CCN(S(=O)(=O)c2c(F)cc(F)c(Cl)c2F)CC1 | -5.22% |
| O=C1Nc2cc(C(=O)N3CCN(c4ccc(F)cc4)CC3)ccc2NC1CSCc1cccc(F)c1 (stereo not drawn) | 51.2% (active) |
| O=C(CN1CCN(c2ncc(C(F)(F)F)cc2Cl)CC1)Nc1ccc2c(c1)OCO2 | 4.43% |
| CC1COc2ccccc2N1S(=O)(=O)c1ccccc1 (stereo not drawn) | -12.8% |
| O=C(Oc1c(-c2ccco2)oc2ccccc2c1=O)c1cccnc1 | -1.72% |
| O=c1c2ccccc2c(-c2ccccc2)nn1-c1ccccn1 | 0.93% |
| C=CCn1c(=S)[nH]c2scc(-c3ccco3)c2c1=O | 35.8% (active) |

| Structure (SMILES) | inhibition |
| --- | --- |
| CC(=O)NCCn1c(SCC(=O)Nc2ccc(C)cc2)nc2ccccc2c1=O | -2.03% |
| COc1cccc2c1C(=O)c1c(O)c3c(c(O)c1C2=O)CC(O)(C(C)=NNC(=O)c1ccc(Cl)c(Cl)c1)CC3OC1CC(N)C(O)C(C)O1 (stereo not drawn) | -72.5% |
| CN1CCN(c2ccc(S(=O)(=O)N3CCOCC3)cc2NC(=O)CCc2ccccc2)CC1 | 2.64% |
| CCN(CC(=O)NCC(=O)Nc1cccc(C)c1C)Cc1ccccc1 | 1.96% |
| COc1cccc(CN(C)CC(=O)Nc2sc3c(c2C#N)CCC3)c1 | 4.05% |
| Fc1ccc(-n2c(Cc3ccccc3)nnc2SCc2nc(-c3ccc(Cl)cc3)no2)cc1 | 5.36% |
| COc1ccccc1N1CCN(C(=O)C(=O)N/N=C/c2ccccc2F)CC1 | -1.85% |
| O=C(NCCCn1ccnc1)c1cc2c(s1)CCCC2 | 0.16% |
| CC(=O)Nc1ccc(C(=O)NNC(=O)CCCCC(=O)NNC(=O)c2ccc(NC(C)=O)cc2)cc1 | 2.24% |
| O=C(O[C@H]1[C@H](Cc2ccccc2)NS(=O)(=O)[C@H]2C[C@@H]3C=C[C@]12O3)c1ccc([N+](=O)[O-])cc1 | 0.94% |
| COC(=O)c1c(-c2cccs2)csc1NC(=O)CSc1ncnc2sc(C)c(C)c12 | -5.37% |
| CC1CC(C)CN(C(=O)CCNC(=O)Cn2cnc3ccccc3c2=O)C1 (stereo not drawn) | -0.46% |
| CCN(CC(=O)Nc1ccc2c(c1)OCCO2)Cc1cc(=O)oc2cc(C)c(C)cc12 | 4.55% |
| CCCSc1nc2sc3c(c2c(=O)n1-c1ccc(OC)cc1)CCN(C)C3 | 7.27% |
| Cn1c2c(c(=O)n(C)c1=O)[C@@H]1c3c(ccc4ccccc34)OC[C@@H]1CO2 | 0.02% |
| O=C(CSc1nc2ccccc2c(=O)[nH]1)Nc1nc(-c2ccc(Br)cc2)cs1 | 55.8% (active) |
| CCOc1ccc(NS(=O)(=O)c2ccc(C)c(C(N)=O)c2)cc1 | 8.11% |
| Cc1cc(O)c(Sc2ccccc2)c(=O)o1 | 0.39% |
| O=C(COC(=O)C1CCCCC1)Nc1ccc([N+](=O)[O-])cc1 | -5.15% |
| Cc1ccc(CSCC2Nc3ccc(C(=O)N4CCN(c5ccc(F)cc5)CC4)cc3NC2=O)cc1 (stereo not drawn) | 25.2% |
| CC(C)(C)C1C/C(=C/c2ccco2)C(=O)/C(=C/c2ccco2)C1 (stereo not drawn) | 41.2% (active) |
| O=C(Nc1cc2c3c(c1)C1CCCC1CN3CC1CCCC21)c1ccc([N+](=O)[O-])cc1 (stereo not drawn) | -4.37% |
| Cc1ccc(C(=O)O)cc1-c1ccc(/C=C2\SC(=O)N(CC(=O)Nc3ccc4c(c3)OCO4)C2=O)o1 | 102% (active) |
| Nc1nnc2c(C(F)(F)F)nc3ccccc3n12 | 0.57% |

| Structure (SMILES) | inhibition |
| --- | --- |
| Cc1ccc(-c2nnc(C)c(N3CC(C)OC(C)C3)n2)cc1 (stereo not drawn) | 4.31% |
| CC1=CC(=NNS(=O)(=O)c2ccc([N+](=O)[O-])cc2)CC(C)(C)C1 | 8.55% |
| COc1ccccc1NC(=O)CCSc1nnc(-c2ccc(O)cc2)o1 | -8.49% |
| CCCSc1nc2[nH]ncc2c(=O)[nH]1 | 0.78% |
| Cc1cc(NS(=O)(=O)c2ccc(NC(=O)c3cccc(OC(F)F)c3)cc2)nc(C)n1 | 2.76% |
| CCSc1nc(C)c(CCOc2cccc(C)c2)c(=O)[nH]1 | -18.6% |
| CCC(C)N1C(=O)S/C(=C/c2ccc(Sc3nc4ccccc4[nH]3)o2)C1=O (stereo not drawn) | 4.54% |
| Cc1cccc(-c2cnc(C(O)c3ccc4ccccc4c3)[nH]2)c1 (stereo not drawn) | 39.3% (active) |
| C=CCn1c(SCc2cccc(F)c2)nc2cc(C(=O)N3CCC(C(N)=O)CC3)ccc2c1=O | 0.76% |
| CC1(C)CC(=O)C2=C(C1)NCN(CCCN1CCOCC1)C2 | -5.59% |
| Cn1c2ccccc2c2cc(/C=C(\NC(=O)c3ccccc3)C(=O)NCC(=O)O)ccc21 | 60.8% (active) |
| Cc1ccc(-c2nn(-c3ccccc3)cc2/C=C2\SC(=S)N(CCCCCC(=O)O)C2=O)o1 | 66.1% (active) |
| CSCc1ccc(C(=O)Nc2cc(C)cc(C)c2)cc1 | -3.14% |
| CCOC(=O)[C@]12CCCC=C1N(CCC1=CCCCC1)C(=O)[C@H](CC(=O)N1CCN(C(=O)c3ccco3)CC1)C2 | -3.01% |
| Cc1cccc(C)c1NC(=O)C1CCCN1C(=O)OC(C)(C)C (stereo not drawn) | 1.38% |
| C=CC(=O)Nc1ccc(Nc2ccnc(Nc3ccc(N4CCN(C)CC4)cc3)n2)cc1 | 103% (active) |
| Cc1cc(Br)cn2c(Cc3ccsc3)c(-c3ccc(C#N)cc3)nc12 | 77.2% (active) |
| COc1ccc2c(c1)OC(O)(C(F)(F)C(F)F)CC2=O (stereo not drawn) | 2.02% |
| O=C(Cc1coc2ccc3ccccc3c12)NCc1cccs1 | -8.34% |
| OC[C@@H]1CN(Cc2cccs2)C[C@H](n2cnc3c(Nc4ccccc4)ncnc32)O1 | 1.6% |
| C=CCSc1nnc(Cn2c(=O)sc3ccccc32)n1C | 7.9% |
| CN1/C(=c2/s/c(=C3/C(=O)N(c4ccccc4)NC3=Nc3ccccc3)n(C)c2=O)C(C)(C)c2ccccc21 | 41.7% (active) |
| Cc1sc2ncnc(SCC(=O)Nc3ccc(CN4CCCC4)cc3)c2c1C | 108% (active) |
| O=C(O)C(c1ccccc1)N1C(=O)/C(=C\c2ccc(-c3cccc(Cl)c3)o2)SC1=S (stereo not drawn) | 93.7% (active) |

| Structure (SMILES) | inhibition |
| --- | --- |
| O=C(Cc1ccccc1)Nc1c(C(=O)N2CCCCCC2)cnn1-c1ccccc1 | -1.5% |
| O=C(CC1Oc2ccccc2NC1=O)NCCCN1CCN(Cc2ccccc2)CC1 (stereo not drawn) | -8.5% |
| Oc1ccc(N=Cc2c(O)ccc3ccccc23)cc1 | 58.2% (active) |
| Cc1cccc(N2CCN(C(=O)/C=C/c3ccco3)CC2)c1C | -6.8% |
| CCN(CC)C(=O)CSc1nnc(-c2ccc(S(=O)(=O)NCc3ccccc3Cl)cc2)o1 | -2.99% |
| NC(=S)c1ccc(C(N)=S)o1 | 2.12% |
| CC1(C)O[C@H]2CC(=O)OCC23[C@H]2CC[C@@]4(C)[C@H](c5ccoc5)OC(=O)[C@H]5O[C@]54[C@]2(C)C(=O)C[C@@H]13 (stereo partly drawn) | -1.16% |
| CNC(=O)/C(C#N)=C/c1c(F)cccc1Cl | -0.2% |
| O=C(CC1SC(N2CCOCC2)=NC1=O)Nc1ccccc1F (stereo not drawn) | -4.57% |
| CCc1c(O)nc(SCC(=O)Nc2ccccc2)n(C(C)CC)c1=O (stereo not drawn) | 2.98% |
| COC1=C/C(=C/c2c(N)n3nc(CC(=O)N4CCOCC4)sc3nc2=O)C=CC1=O | 16.1% |
| CC(=O)c1nnn(-c2ccc(Cl)cc2C#N)c1C | 0.92% |
| O=C(COC(=O)c1cc(=O)[nH]c2ccccc12)Nc1nc(-c2cccc(Br)c2)cs1 | 3.39% |
| CC(=O)c1cc(NC(=O)c2ccccc2)c(=O)oc1/C=C/N(C)C | 55.4% (active) |
| CCCCC(c1nnnn1CS(=O)(=O)c1ccc(C)cc1)N1CCC(C(N)=O)CC1 (stereo not drawn) | -2.76% |
| CS(=O)(=O)c1ccc(-c2nnn(CC(=O)Nc3ccc4c(c3)OCCO4)n2)cc1 | 0.36% |
| CCCC/C(C)=N/NC(=O)NC1CCCCC1 | -3.54% |
| O=C1CSC(c2ccc(Cl)cc2)N1 (stereo not drawn) | -5.2% |
| COc1ccc(NC(=O)CSc2nc3ccccc3c(=O)n2C)cc1 | 81.7% (active) |
| Cc1cccc(OCC(=O)NCCNC(=O)c2cccnc2)c1 | 0.16% |
| NC(=O)c1c(NC(=O)CSc2nnc(-c3ccco3)n2N)sc2c1CCCC2 | 10.7% |
